# Columns and labels:
# Canis familiaris [1] = experiment: Conduction time was determined by intraduodenal administration of two dosages of 10 mg/kg of compound in anesthetized dogs. Value was reported for experiment 2; format: functional, Canis lupus familiaris
# How it was run: (§1)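 Anesthetized dogs; compound given intraduodenally, generally as two doses, the second a cumulative (high) dose. LV functional refractory period and conduction time measured 15, 30 and 45 min after dosing; heart rate and blood pressure measured during nonpacing intervals. Values are % change from control, given per individual animal. Active if FRP or CT prolonged by ≥12%.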
# Canis familiaris [2] = experiment: Conduction time was determined by intraduodenal administration of two dosages of 10 mg/kg (high dose) of compound in anesthetized dogs. Value was reported for experiment 1; format: functional, Canis lupus familiaris; how it was run: as §1
# Canis familiaris [3] = experiment: Conduction time was determined by intraduodenal administration of two dosages of 3 mg/kg (low dose) of compound in anesthetized dogs. Value was reported for experiment 1; format: functional, Canis lupus familiaris; how it was run: as §1
# Canis familiaris [4] = experiment: Heart rate was determined by intraduodenal administration of two dosages of 3 mg/kg of (low dose) compound in anesthetized dogs. Value was reported for experiment 1; format: functional, Canis lupus familiaris; how it was run: as §1
# Canis familiaris [5] = experiment: Heart rate was determined by intraduodenal administration of two dosages of 10 mg/kg of (high dose) compound in anesthetized dogs. Value was reported for experiment 1; format: functional, Canis lupus familiaris; how it was run: as §1
# Canis familiaris [6] = experiment: Heart rate was determined by intraduodenal administration of two dosages of 10 mg/kg of compound in anesthetized dogs. Value was reported for experiment 2; format: functional, Canis lupus familiaris; how it was run: as §1
# Canis familiaris [7] = experiment: Left ventricular refractory period was determined by intraduodenal administration of two dosages of 10 mg/kg of (high dose) compound in anesthetized dogs. Value was reported for experiment 1; format: functional, Canis lupus familiaris, Cardiac ventricle
# How it was run: (§2)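 Anesthetized dogs received two intraduodenal doses, the second cumulative (low dose/high dose). Left ventricular FRP and CT were measured 15, 30 and 45 min after dosing. Heart rate and mean blood pressure were taken during nonpacing intervals. Values are percent change from control. The vehicle was 5% dextrose in water/tragacanth. Activity was defined as ≥12% prolongation of FRP or CT.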
# Canis familiaris [8] = experiment: Left ventricular refractory period was determined by intraduodenal administration of two dosages of 10 mg/kg of compound in anesthetized dogs. Value was reported for experiment 2; format: functional, Canis lupus familiaris, Cardiac ventricle
# Canis familiaris [9] = experiment: Left ventricular refractory period was determined by intraduodenal administration of two dosages of 3 mg/kg of (low dose) compound in anesthetized dogs. Value was reported for experiment 1; format: functional, Canis lupus familiaris, Cardiac ventricle; how it was run: as §2
# Canis familiaris [10] = experiment: Mean arterial blood pressure was determined by intraduodenal administration of two dosages of 10 mg/kg of (high dose) compound in anesthetized dogs. Value was reported for experiment 1; format: functional, Canis lupus familiaris; how it was run: as §2
# Canis familiaris [11] = experiment: Mean arterial blood pressure was determined by intraduodenal administration of two dosages of 10 mg/kg of compound in anesthetized dogs. Value was reported for experiment 2; format: functional, Canis lupus familiaris; how it was run: as §2
# Canis familiaris [12] = experiment: Mean arterial blood pressure was determined by intraduodenal administration of two dosages of 3 mg/kg of (low dose) compound in anesthetized dogs. Value was reported for experiment 1; format: functional, Canis lupus familiaris; how it was run: as §2
# Canis familiaris [13] = species: Canis familiaris; experiment: In vitro electrophysiological evaluation in canine cardiac ventricular muscle reported as % change for the functional refractory period (FRP) concentration range of 0.1-30 uM; design: species or system Canis lupus familiaris, Muscle tissue
# How it was run: (§3)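 Canine right ventricle and papillary muscle strips in oxygenated Tyrode's solution, fitted with stimulating and recording electrodes. The extra-stimulus conduction-interval method was adapted for in vitro use. FRP and CT were read from a conduction-interval curve before and after various compound concentrations, and expressed as percent change from control. Compounds were taken from 10 mM deionized-water stock into Tyrode's. Each strip was used once as its own control.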
# Canis familiaris [14] = species: Canis familiaris; experiment: In vitro electrophysiological evaluation in canine cardiac ventricular muscle reported as maximum % change for conduction time(CT) at 0.1-30 uM concentration range; Minimal (<IO%increase or a decrease in CT); format: functional, Canis lupus familiaris, Muscle tissue; how it was run: as §3
# Canis familiaris [15] = species: Canis familiaris; experiment: In vitro electrophysiological evaluation in canine cardiac ventricular muscle reported as % change for conduction time(CT) at 0.1-30 uM concentration range; Minimal (<IO%increase or a decrease in CT); format: functional, Canis lupus familiaris, Muscle tissue
# Canis familiaris [16] = species: Canis familiaris; experiment: In vitro electrophysiological evaluation in canine cardiac Purkinje fibres reported as percent change Vmax concentration range of 0.1-10 uM; Minimal (<IO%increase or a decrease in CT); format: functional; details: Canis lupus familiaris; Purkinje fiber
# How it was run: (§4)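 Canine cardiac Purkinje fibres, intracellular microelectrode recording, paced at a basic cycle length of 1 s. APD95 and Vmax read simultaneously. Compound: 10 mM stock in deionized water, diluted into Tyrode's solution, tested over the stated concentration range. Each fibre used once as its own control. Result is % change from control, given at 10 µM or as the maximum with its concentration. M = <10% decrease or an increase in Vmax.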
# Canis familiaris [17] = species: Canis familiaris; experiment: In vitro electrophysiological evaluation in canine cardiac Purkinje fibres reported as percent change Vmax concentration range of 0.1-30 uM; Minimal (<IO%increase or a decrease in CT); format: functional; details: Canis lupus familiaris; Purkinje fiber; how it was run: as §4
# Canis familiaris [18] = species: Canis familiaris; experiment: In vitro electrophysiological evaluation in canine cardiac ventricular muscle reported as maximum % change for functional refractory period (FRP) at 0.1-30 uM concentration range; design: species or system Canis lupus familiaris, Muscle tissue; how it was run: as §3
# Canis familiaris [19] = species: Canis familiaris; experiment: In vitro electrophysiological evaluation in canine cardiac Purkinje fibres reported as maximum percent change Vmax concentration range of 0.1-10 uM; Minimal (<IO%increase or a decrease in CT); format: functional; details: Canis lupus familiaris; Purkinje fiber; how it was run: as §4
# Canis familiaris [20] = species: Canis familiaris; experiment: In vitro electrophysiological evaluation in canine cardiac Purkinje fibres reported as maximum percent change Vmax concentration range of 0.1-30 uM; Minimal (<IO%increase or a decrease in CT); format: functional; details: Canis lupus familiaris; Purkinje fiber; how it was run: as §4
# Canis familiaris [21] = species: Canis familiaris; experiment: In vitro electrophysiological activity in canine cardiac Purkinje fibres given as maximum % change for action potential duration at 0.1-10 uM concentration; format: functional, Canis lupus familiaris, Purkinje fiber
# How it was run: (§5)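 Canine cardiac Purkinje fibres, intracellular recording at 1 s basic cycle length, over cumulative concentration ranges. Compound 10 mM stock in deionized water diluted into Tyrode's. Each fibre used once as its own control. Value is the maximum % change from control in APD at 95% repolarization, with the concentration where it occurred; both values given if a biphasic response (>20% reversal) occurred.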
# Canis familiaris [22] = species: Canis familiaris; experiment: In vitro electrophysiological evaluation in canine cardiac Purkinje fibres reported as % change for action potential duration at 0.1-10 uM concentration range; format: functional, Canis lupus familiaris, Purkinje fiber; how it was run: as §4
# Canis familiaris [23] = species: Canis familiaris; experiment: In vitro electrophysiological evaluation in canine cardiac Purkinje fibres reported as % change for action potential duration at 0.1-30 uM concentration range; format: functional, Canis lupus familiaris, Purkinje fiber; how it was run: as §4
# Canis familiaris [24] = species: Canis familiaris; experiment: In vitro electrophysiological activity in canine cardiac Purkinje fibres given as maximum % change for action potential duration at 0.1-30 uM concentration; format: functional, Canis lupus familiaris, Purkinje fiber; how it was run: as §5
# Canis familiaris [25] = experiment: Effective dose administered intravenously to elicit Antiarrhythmic efficacy in anesthetized dogs was reported. Value in parenthesis indicates no. of animals effective at that dose.; format: functional, Canis lupus familiaris, Heart
# How it was run: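 Dogs are anesthetized and the chest reopened. Stimulating and recording electrodes go on the myocardium. Reproducible PES-induced sustained VT or VF is confirmed first; SVT is ended by burst pacing and VF by DC countershock. Compound is given iv in 0.9% saline and inducibility retested. A dose counts as effective when SVT/VF cannot be reinduced in two of three animals.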
structure (smiles),measurement,setting,value
CCCCCCC[N+]12CCC(CC1)/C(=C/Cc1ccc(Cl)cc1)C2.[Br-],CT,Canis familiaris [1],5%
same,CT,Canis familiaris [2],-5%
same,CT,Canis familiaris [3],0%
same,HR,Canis familiaris [4],5%
same,HR,Canis familiaris [5],-9%
same,HR,Canis familiaris [6],-13%
same,LV FRP,Canis familiaris [7],15%
same,LV FRP,Canis familiaris [8],16%
same,LV FRP,Canis familiaris [9],2%
same,Mean blood pressure,Canis familiaris [10],15%
same,Mean blood pressure,Canis familiaris [11],42%
same,Mean blood pressure,Canis familiaris [12],5%
same,FRP,Canis familiaris [13],21%
same,CT,Canis familiaris [14],<10%
same,CT,Canis familiaris [15],<10%
same,Vmax,Canis familiaris [16],< 10%
same,Vmax,Canis familiaris [17],< 10%
same,FRP,Canis familiaris [18],30%
same,Vmax,Canis familiaris [19],< 10%
same,Vmax,Canis familiaris [20],< 10%
same,APD95,Canis familiaris [21],50%
same,APD95,Canis familiaris [22],40%
same,APD95,Canis familiaris [23],64%
same,APD95,Canis familiaris [24],64%
same,Effective dose,Canis familiaris [25],0.3 mg/kg
